Results published in ChEMBL document CHEMBL5346895, “Small molecule inhibitors of intestinal epithelial anion exchanger SLC26A3 (DRA) with a luminal, extracellular site of action” (Eur J Med Chem, 2023).
Activity calls are given as the source filed them. The rule behind the calls is not given here.

Tests used:
[1] = biological target: T1, Solute carrier family 26 member 9 (Homo sapiens) (UniProt Q7LBE3); assay: Inhibition of SLC26A9 (unknown origin) at 10 uM by YFP-based assay relative to control
T1 sequence (whole entry): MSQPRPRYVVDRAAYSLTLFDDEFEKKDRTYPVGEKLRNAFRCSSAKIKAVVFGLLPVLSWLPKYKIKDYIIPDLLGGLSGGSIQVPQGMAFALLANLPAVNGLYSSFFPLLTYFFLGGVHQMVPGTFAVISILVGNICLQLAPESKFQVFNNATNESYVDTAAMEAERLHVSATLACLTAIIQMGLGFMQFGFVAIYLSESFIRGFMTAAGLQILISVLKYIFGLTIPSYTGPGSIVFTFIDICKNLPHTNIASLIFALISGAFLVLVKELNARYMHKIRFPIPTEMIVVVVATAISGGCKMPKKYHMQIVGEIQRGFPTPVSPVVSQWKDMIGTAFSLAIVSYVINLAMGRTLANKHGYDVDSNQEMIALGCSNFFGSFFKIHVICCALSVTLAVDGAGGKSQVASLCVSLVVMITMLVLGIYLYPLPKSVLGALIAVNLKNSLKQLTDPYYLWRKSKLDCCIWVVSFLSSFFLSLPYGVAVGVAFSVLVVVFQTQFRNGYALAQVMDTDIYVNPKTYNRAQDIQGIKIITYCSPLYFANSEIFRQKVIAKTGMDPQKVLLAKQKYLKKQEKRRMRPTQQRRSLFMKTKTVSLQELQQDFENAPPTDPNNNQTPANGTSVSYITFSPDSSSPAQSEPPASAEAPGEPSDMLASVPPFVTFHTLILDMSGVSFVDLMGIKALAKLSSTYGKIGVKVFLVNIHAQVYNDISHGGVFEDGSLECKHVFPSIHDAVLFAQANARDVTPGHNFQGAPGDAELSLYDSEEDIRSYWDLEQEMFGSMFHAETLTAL

[2] = biological target: T2, Pendrin (Homo sapiens) (UniProt O43511); assay: Inhibition of SLC26A4 (unknown origin) at 10 uM by YFP-based assay relative to control
T2 sequence (whole entry): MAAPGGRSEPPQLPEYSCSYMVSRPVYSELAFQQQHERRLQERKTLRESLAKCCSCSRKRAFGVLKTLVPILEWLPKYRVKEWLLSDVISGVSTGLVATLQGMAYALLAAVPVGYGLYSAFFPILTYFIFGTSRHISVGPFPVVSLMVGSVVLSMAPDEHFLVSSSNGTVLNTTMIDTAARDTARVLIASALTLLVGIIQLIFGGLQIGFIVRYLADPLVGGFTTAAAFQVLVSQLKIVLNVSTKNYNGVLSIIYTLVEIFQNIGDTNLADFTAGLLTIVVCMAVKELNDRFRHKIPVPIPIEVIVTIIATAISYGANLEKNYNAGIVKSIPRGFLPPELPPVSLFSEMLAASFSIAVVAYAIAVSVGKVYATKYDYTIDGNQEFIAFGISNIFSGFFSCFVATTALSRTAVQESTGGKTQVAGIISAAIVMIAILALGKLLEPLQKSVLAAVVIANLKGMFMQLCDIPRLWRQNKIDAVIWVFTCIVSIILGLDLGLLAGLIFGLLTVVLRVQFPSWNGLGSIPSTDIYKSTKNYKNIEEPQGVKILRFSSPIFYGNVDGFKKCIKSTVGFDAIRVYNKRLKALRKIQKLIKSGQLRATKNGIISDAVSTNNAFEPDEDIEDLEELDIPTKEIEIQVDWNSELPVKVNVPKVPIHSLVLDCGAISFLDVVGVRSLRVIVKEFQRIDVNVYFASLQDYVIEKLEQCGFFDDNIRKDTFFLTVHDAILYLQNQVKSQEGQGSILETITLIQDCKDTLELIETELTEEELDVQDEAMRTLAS

[3] = biological target: T3, Chloride anion exchanger (Mus musculus) (UniProt Q9WVC8); assay: Inhibition of mouse SLC26A3 expressed in FRT cells coexpressing YFP iodide-sensing protein at 2 times IC50 measured for 14 secs by fluorescence quenching analysis relative to control; format: cell-based; details: time 14.0 sec
T3 sequence (whole entry): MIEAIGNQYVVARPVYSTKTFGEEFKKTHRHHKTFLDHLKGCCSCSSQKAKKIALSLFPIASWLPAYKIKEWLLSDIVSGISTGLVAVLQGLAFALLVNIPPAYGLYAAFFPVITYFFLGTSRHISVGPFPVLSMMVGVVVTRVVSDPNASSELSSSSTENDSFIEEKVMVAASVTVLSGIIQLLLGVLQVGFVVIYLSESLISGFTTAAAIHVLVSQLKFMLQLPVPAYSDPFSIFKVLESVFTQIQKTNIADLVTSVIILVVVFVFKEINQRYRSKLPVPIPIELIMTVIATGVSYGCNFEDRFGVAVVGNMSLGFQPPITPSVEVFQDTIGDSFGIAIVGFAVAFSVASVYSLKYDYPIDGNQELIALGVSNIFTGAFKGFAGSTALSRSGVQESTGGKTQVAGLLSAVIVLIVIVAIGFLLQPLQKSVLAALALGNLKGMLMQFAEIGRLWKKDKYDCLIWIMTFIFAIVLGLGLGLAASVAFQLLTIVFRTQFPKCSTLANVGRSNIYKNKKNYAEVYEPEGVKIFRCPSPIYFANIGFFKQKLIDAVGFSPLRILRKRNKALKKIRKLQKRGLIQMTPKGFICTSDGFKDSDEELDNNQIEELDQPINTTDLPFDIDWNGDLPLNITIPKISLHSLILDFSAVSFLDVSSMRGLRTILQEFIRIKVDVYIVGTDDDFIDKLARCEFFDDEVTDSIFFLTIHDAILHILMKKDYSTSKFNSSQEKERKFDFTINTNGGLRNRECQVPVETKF
In short: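 Onset kinetics in FRT cells co-expressing murine slc26a3 and YFP halide sensor. […] Fluorescence read for 1 s before and 12 s after syringe-pump addition of iodide solution (NaCl replaced by 140 mM NaI). Inhibition taken from the quenching rate.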

[4] = biological target: T3, Chloride anion exchanger (Mus musculus); assay: Inhibition of mouse SLC26A3 expressed in FRT cells coexpressing YFP iodide-sensing protein at 5 times IC50 incubated for 10 mins followed by compound washout by fluorescence quenching analysis relative to control; format: cell-based
[5] = biological target: T3, Chloride anion exchanger (Mus musculus); assay: Inhibition of mouse SLC26A3 expressed in FRT cells coexpressing YFP iodide-sensing protein at 5 times IC50 incubated for 10 mins by fluorescence quenching analysis relative to control; format: cell-based
[6] = test system: Mus musculus; assay: Effect on loperamide-induced constipation in CD-1 mouse assessed as increase in pellet number at 10 mg/kg, po via gavage administered 1 hr prior to loperamide administration measured for 3 hrs; format: functional, organism-based; details: time 4.0 hrs
In short: (§1)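 CD1 mice (bred in house, 8–12 weeks). Test compound given by oral gavage at 10 mg/kg in saline with 5% DMSO and 10% Kolliphor-HS, or vehicle alone, 1 h before loperamide (0.3 mg/kg ip in PBS with 5% ethanol). Mice then held in metabolic cages with free food and water. Stool collected over 3 h for total weight and pellet count. Water content from wet vs dry stool weight.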

[7] = test system: Mus musculus; assay: Effect on loperamide-induced constipation in CD-1 mouse assessed as increase in stool weight at 10 mg/kg, po via gavage administered 1 hr prior to loperamide administration measured for 3 hrs; format: functional, organism-based; details: time 4.0 hrs; in short: as §1

| inhibition [1] | inhibition [2] | inhibition [3] | inhibition [4] | inhibition [5] | SMILES | Activity [6] | Activity [7] |
| --- | --- | --- | --- | --- | --- | --- | --- |
| -2% | -3% |  |  |  | O=C(Nc1cccc(-c2nc3ccccc3c(=O)o2)c1)c1ccc(Cl)cc1 |  |  |
| -8% | -13% | 38% | 25% | 87% | Cc1ccccc1COc1ccc2oc(-c3ccccc3)c(C(=O)O)c2c1 |  |  |
| 22% |  | 66% | 32% | 92% | O=c1cc(COc2ccccc2Cl)nc2scc(-c3ccccc3)n12 | Active | Active |
| -2% | 17% |  |  |  | Cc1cc(C)cc(N(C)S(=O)(=O)c2nnc(NC(=O)COc3ccc(C)c(C)c3)s2)c1 |  |  |
